In ChEMBL document CHEMBL1129609, “Synthesis and antiviral activity evaluation of some new aminoadamantane derivatives. 2” (1996) one finds MIC50 data, which are given here for five molecules.

Values after ≈ are worked out from the molar mass of the structure shown.

Assay [1] deals with Human immunodeficiency virus 2. Nature of the assay: Antiviral activity against HIV-2 virus infected CEM cell lines. In kind it is functional, CCRF-CEM.
The test system of a further assay is CCRF-CEM. Nature of the assay: Cytotoxicity against CEM cell lines. It counts as functional. The conditions noted are these: Homo sapiens.
The test system of assay [2] is Human immunodeficiency virus 1. Nature of the assay: Antiviral activity against HIV-1 virus infected CEM cell lines. In kind it is functional, CCRF-CEM.
Assay [3] has as its system Human alphaherpesvirus 1. Kind of assay: Antiviral activity against HSV-1 virus infected HEF cell lines. It counts as functional. An outline of the steps: (§1)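 Human embryonic fibroblasts, from embryonic lung or embryonic skin-muscle, infected with the virus. Endpoint is the minimum inhibitory concentration that reduces virus-induced cytopathicity by 50%. Values are averages of at least two separate experiments.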

The test system of a further assay is Human alphaherpesvirus 2. Nature of the assay: Antiviral activity against HSV-2 virus infected HEF cell lines. In kind it is functional. The procedure, abridged: as §1
In assay [4] the test system is Human alphaherpesvirus 1. Kind of assay: Antiviral activity against TK-HSV-1 virus infected HEF cell lines. In kind it is functional. The procedure, abridged: as §1
A further assay concerns HEF. Kind of assay: Effects on cell morphology of HEF cell lines. The note with it: Homo sapiens. It counts as functional. An outline of the steps: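 Human embryonic skin-muscle fibroblasts were examined under the microscope for changes in normal cell morphology. The value is the minimum concentration causing a microscopically detectable alteration, averaged from at least two separate experiments.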

Another assay deals with Vaccinia virus. Kind of assay: Antiviral activity against vaccinia virus infected HEF cell lines. In kind it is functional. The conditions noted are these: Orthopoxvirus vaccinia. The procedure, abridged: as §1
Another assay concerns Enterovirus C. Nature of the assay: Antiviral activity against polio 1 virus infected HeLa cell lines. It counts as functional. The procedure, abridged:
(§2)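 Vero (African green monkey kidney), HeLa (human epithelial) or HEL (human embryonic lung) cell monolayers infected with the virus. Readout is the minimum inhibitory concentration that reduces virus-induced cytopathicity by 50%. Values are averages of at least two separate experiments.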

Assay [5] deals with Vesicular stomatitis virus. Nature of the assay: Antiviral activity against vesicular stomatitis virus infected HeLa cell lines. In kind it is functional. An outline of the steps:
as §2

For assay [6], the system named is Coxsackievirus B4. Kind of assay: Antiviral activity against Coxsackie B4 virus infected HeLa cell lines. It counts as functional. The conditions noted are these: Enterovirus B. The procedure, abridged:
as §2

In the next assay the test system is Human betaherpesvirus 5. Kind of assay: Antiviral activity against HCMV virus infected HEL cell lines. It counts as functional. The procedure, abridged:
as §2

Assay [7] deals with Human alphaherpesvirus 3. Nature of the assay: Antiviral activity against TK+VZV virus infected HEL cell lines. In kind it is functional. An outline of the steps:
as §2

For assay [8], the system named is Human alphaherpesvirus 3. Kind of assay: Antiviral activity against TK-VZV virus infected HEL cell lines. In kind it is functional. The procedure, abridged: as §2
The test system of the next assay is HEL. Kind of assay: Inhibition of HEL cell proliferation. The conditions noted are these: Homo sapiens. It counts as functional. An outline of the steps: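 Human embryonic lung fibroblasts were used for the proliferation assay. The value is the concentration that reduces cell proliferation by 50%, averaged from at least two separate experiments.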
The subject of assay [9] is MDCK. Nature of the assay: Antiviral activity tested against influenza A,H1N1 virus infected MDCK cell lines. In kind it is functional. The note with it: Canis lupus familiaris.
Assay [10] is described as follows: Antiviral activity against influenza A,H3N2 virus infected MDCK cell lines. In kind it is functional.
The test system of a further assay is Influenza B virus. Nature of the assay: Antiviral activity against influenza B virus infected MDCK cell lines. It counts as functional.
The test system of assay [11] is MDCK. Nature of the assay: Antiviral activity of compound was tested against morphology virus infec+ted MDCK cell lines. It counts as functional. The conditions noted are these: Canis lupus familiaris.
The next assay has as its system Semliki Forest virus. Nature of the assay: Antiviral activity against Semliki forest virus infected Vero cell lines. It counts as functional. The procedure, abridged:
as §2

The subject of assay [12] is Coxsackievirus B4. Nature of the assay: Antiviral activity against Coxsackie B4 virus infected vero cell lines. The note with it: Enterovirus B. It counts as functional. The procedure, abridged: as §2
Another assay has as its system Vero. Nature of the assay: Effects on cell morphology of Vero cell lines. It counts as functional. The note with it: Chlorocebus sabaeus. The procedure, abridged:
(§3)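 HeLa (human epithelial) or Vero (African green monkey kidney) cells were examined under the microscope for changes in normal morphology. The value is the minimum concentration causing a detectable alteration, averaged from at least two separate experiments.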

A further assay relates to Human respirovirus 3. Kind of assay: Antiviral activity against parainfluenza 3 virus infected Vero cell lines. It counts as functional. The procedure, abridged: as §2
In assay [13] the test system is Mammalian orthoreovirus 1. Nature of the assay: Antiviral activity against Reo 1 virus infected vero cell lines. It counts as functional. An outline of the steps: as §2
The test system of another assay is Sindbis virus. Kind of assay: Antiviral activity against sindbis virus infected Vero cell lines. In kind it is functional. The procedure, abridged:
as §2

Assay [14] can be described thus: Antiviral activity against influenza A,H2N2 virus infected MDCK cell lines. In kind it is functional.
In the next assay the test system is HeLa. Kind of assay: Effects on cell morphology of HeLa cell lines. The conditions noted are these: Homo sapiens. It counts as functional. The procedure, abridged: as §3
Assay [15] relates to Vesicular stomatitis virus. Nature of the assay: Antiviral activity against vesicular stomatitis virus infected HEF cell lines. It counts as functional. The procedure, abridged:
as §1

Take `CN1CCCCC12C1CC3CC(C1)CC2C3` (stereo not given): the MIC50 in [1] is over 200 µg/mL; in the assay with CCRF-CEM, over 200 µg/mL; in assay [2], 115 µg/mL (≈ 524 µM); against Human alphaherpesvirus 1 [3], over 200 µg/mL; in the assay on Human alphaherpesvirus 2, over 200 µg/mL; against Human alphaherpesvirus 1 [4], over 200 µg/mL. The MIC50 is 100 µg/mL (≈ 456 µM) against HEF; over 200 µg/mL in the assay with Vaccinia virus; over 400 µg/mL in the assay with Enterovirus C; over 400 µg/mL in [5]; over 400 µg/mL against Coxsackievirus B4 [6]; over 50 µg/mL against Human betaherpesvirus 5. The MIC50 is over 50 µg/mL against Human alphaherpesvirus 3 [7]; over 50 µg/mL against Human alphaherpesvirus 3 [8]; over 50 µg/mL against HEL; 6.2 µg/mL (≈ 28.3 µM) with MDCK [9]; 45 µg/mL (≈ 205 µM) in assay [10]; 60 µg/mL (≈ 274 µM) in the assay on Influenza B virus. Moreover, the MIC50 was over 250 µg/mL against MDCK [11]; over 400 µg/mL with Semliki Forest virus; over 400 µg/mL against Coxsackievirus B4 [12]; over 400 µg/mL against Vero; over 400 µg/mL against Human respirovirus 3; over 400 µg/mL in [13]. In addition, the MIC50 in the assay on Sindbis virus is over 400 µg/mL; in [14], 0.58 µg/mL (≈ 2.64 µM); against HeLa, over 400 µg/mL; in [15] it was over 200 µg/mL.

As for `NC(=O)c1ncn([C@@H]2O[C@H](CO)[C@@H](O)[C@H]2O)n1` [RIBAVIRIN], the MIC50 against Human alphaherpesvirus 1 [3] was over 200 µg/mL; in the assay with Human alphaherpesvirus 2 it was over 200 µg/mL; against Human alphaherpesvirus 1 [4], over 200 µg/mL; in the assay on HEF, 400 µg/mL (≈ 1640 µM); against Vaccinia virus, 20 µg/mL (≈ 81.9 µM); with Enterovirus C, 20 µg/mL (≈ 81.9 µM). Also, the MIC50 in [5] is 20 µg/mL (≈ 81.9 µM); against Coxsackievirus B4 [6], 10 µg/mL (≈ 40.9 µM); against MDCK [9] it was 19 µg/mL (≈ 77.8 µM); in [10], 5.6 µg/mL (≈ 22.9 µM); against Influenza B virus, 2.4 µg/mL (≈ 9.83 µM); in the assay with MDCK [11] it was over 250 µg/mL. Also, the MIC50 in the assay on Semliki Forest virus was over 400 µg/mL; against Coxsackievirus B4 [12], over 400 µg/mL; in the assay with Vero, over 400 µg/mL; in the assay on Human respirovirus 3, 150 µg/mL (≈ 614 µM); in [13], 70 µg/mL (≈ 287 µM); against Sindbis virus it was over 400 µg/mL. In addition, the figures for the MIC50 (in assay [14]; against HeLa; in assay [15]) were 48.7 µg/mL (≈ 199 µM), over 400 µg/mL and 20 µg/mL (≈ 81.9 µM), respectively.

`NC1(C23CC4CC(CC(C4)C2)C3)CCCC1`: the MIC50 in assay [1] is over 8 µg/mL; in the assay with CCRF-CEM, 18 µg/mL (≈ 82.1 µM); in [2], over 8 µg/mL; in the assay with Human alphaherpesvirus 1 [3] it was over 10 µg/mL; against Human alphaherpesvirus 2 it was over 10 µg/mL; against Human alphaherpesvirus 1 [4], over 10 µg/mL. The MIC50 was 40 µg/mL (≈ 182 µM) with HEF; over 10 µg/mL against Vaccinia virus; over 40 µg/mL in the assay on Enterovirus C; over 40 µg/mL in [5]; over 40 µg/mL with Coxsackievirus B4 [6]; over 20 µg/mL with Human betaherpesvirus 5. Further, the MIC50 in the assay with Human alphaherpesvirus 3 [7] is over 20 µg/mL; in the assay with Human alphaherpesvirus 3 [8] it was over 20 µg/mL; in the assay with HEL, over 50 µg/mL; against MDCK [9], over 64 µg/mL; in [10], 6 µg/mL (≈ 27.4 µM); in the assay on Influenza B virus, 20 µg/mL (≈ 91.2 µM). In addition, the MIC50 was over 250 µg/mL against MDCK [11]; over 10 µg/mL against Semliki Forest virus; over 10 µg/mL in the assay with Coxsackievirus B4 [12]; over 400 µg/mL with Vero; over 10 µg/mL against Human respirovirus 3; over 10 µg/mL in assay [13]. Moreover, the MIC50 against Sindbis virus is over 10 µg/mL; in assay [14] it was 2.5 µg/mL (≈ 11.4 µM); in the assay on HeLa, 100 µg/mL (≈ 456 µM); in assay [15], over 10 µg/mL.

For `CC(N)C12CC3CC(CC(C3)C1)C2` (stereo not given) [RIMANTADINE], the MIC50 was 28 µg/mL (≈ 156 µM) against MDCK [9]; over 12 µg/mL in [10]; over 20 µg/mL in the assay with Influenza B virus; 250 µg/mL (≈ 1390 µM) against MDCK [11]; under 0.14 µg/mL in assay [14].

Regarding `NC12CC3CC(CC(C3)C1)C2` [AMANTADINE], the results for the MIC50 (with MDCK [9]; in the assay on MDCK [11]; in assay [14]) were 48 µg/mL (≈ 317 µM), over 250 µg/mL and 0.8 µg/mL (≈ 5.29 µM), respectively.
